According to article PMC3563241 (Nuclear medicine and biology, 2012):
“And” between values parts separate entries of the source, which are not always exact repeats. Identical values can stand only once.

Tests used:
[1] = target: integrin α4β1 (VLA-4) (Mus musculus, UniProt P09055+Q00651); assay: Saturation binding assay in B16F10 melanoma cells; settings: 4 °C, 2 h, 0.1–80 nM
How it was run: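 Binding medium was HBSS with 0.1% BSA and 1 mM Mn²⁺. Nonspecific binding was measured with 12 μg unlabelled ligand. After 2 h on ice, cells were rinsed, lysed in 0.5% SDS and gamma-counted. Counts were normalised to BCA protein, n=3 per point.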

[2] = Biodistribution studies in B16F10 tumor-bearing mice; type: in vivo, C57BL/6 mice; settings: C57BL/6, mouse, iv, total radioactivity; for tissue uptake at 2 h: 14 μCi (14 ng); for tissue to tissue ratio at 2 h: 14 ng
How it was run: (§1)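 Subcutaneous B16F10 tumours (1 × 10⁷ cells in PBS:Matrigel 1:1) grown 14–21 d in 7-wk-old C57BL/6 mice. Mice (n = 5/group) were given the ⁶⁴Cu-labelled conjugate i.v., 14 μCi (14 ng; 1000 μCi/μg); the blocking group's dose was premixed with 50 μg unlabelled ligand. Animals were killed at 2 h, and tissues and tumour were weighed and gamma-counted. %ID/g was decay-corrected against an injected-dose standard; mean±SD.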

[3] = test system: B16F10 tumor-bearing mice; assay: as above; type: in vivo, C57BL/6 mice; settings: 2 h, co-administered with excess cold LLP2A (50 μg)
How it was run: as §1

[4] = test system: B16F10 tumor-bearing mice; assay: Small animal PET/CT imaging of B16F10 tumor-bearing mice; type: in vivo, C57BL/6 mice; settings: 2 h post-injection
How it was run: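 Mice bearing B16F10 tumours received the ⁶⁴Cu-labelled conjugate by tail vein, 100 μCi (667 ng); half of the doses were premixed with 100 μg unlabelled ligand. PET/CT was done at 2 and 24 h under 1–2% isoflurane, with 15 or 30 min static scans and MAP reconstruction. CT-guided ROIs gave maximum SUV (nCi/mL × weight/injected dose), and tumour:background ratios were taken from MIP images (n = 2).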

[5] = test system: B16F10 tumor-bearing mice; settings: 2 h post-injection, 5 μCi (12.5 ng); previously published data; cited from earlier work

integrin α4β1 (VLA-4), sequence (Q00651 41-1039): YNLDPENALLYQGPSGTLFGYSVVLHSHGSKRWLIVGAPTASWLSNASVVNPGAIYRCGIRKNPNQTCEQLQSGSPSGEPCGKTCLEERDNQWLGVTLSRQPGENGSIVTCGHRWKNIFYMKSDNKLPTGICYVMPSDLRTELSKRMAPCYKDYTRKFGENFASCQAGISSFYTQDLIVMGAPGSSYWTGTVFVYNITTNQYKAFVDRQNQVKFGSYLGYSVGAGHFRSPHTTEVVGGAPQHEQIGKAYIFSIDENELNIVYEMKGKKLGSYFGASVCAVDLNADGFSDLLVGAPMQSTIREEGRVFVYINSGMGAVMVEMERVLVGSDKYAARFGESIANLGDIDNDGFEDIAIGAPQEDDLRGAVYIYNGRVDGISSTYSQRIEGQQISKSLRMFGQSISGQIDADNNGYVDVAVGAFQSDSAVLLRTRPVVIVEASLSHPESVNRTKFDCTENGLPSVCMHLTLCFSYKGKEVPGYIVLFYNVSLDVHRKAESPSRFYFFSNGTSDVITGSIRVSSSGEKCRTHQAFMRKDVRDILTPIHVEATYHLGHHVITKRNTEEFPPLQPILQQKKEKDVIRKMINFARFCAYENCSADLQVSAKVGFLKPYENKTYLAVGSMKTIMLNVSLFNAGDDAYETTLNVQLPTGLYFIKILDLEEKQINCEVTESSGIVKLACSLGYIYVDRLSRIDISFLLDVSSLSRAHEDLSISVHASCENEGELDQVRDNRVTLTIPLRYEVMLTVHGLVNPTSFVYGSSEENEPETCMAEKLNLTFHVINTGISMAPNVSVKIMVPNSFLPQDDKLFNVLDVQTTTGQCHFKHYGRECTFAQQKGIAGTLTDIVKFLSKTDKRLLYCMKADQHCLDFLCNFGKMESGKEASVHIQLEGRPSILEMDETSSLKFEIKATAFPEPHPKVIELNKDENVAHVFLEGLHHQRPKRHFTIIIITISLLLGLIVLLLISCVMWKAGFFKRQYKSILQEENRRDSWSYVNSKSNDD
integrin α4β1 (VLA-4), sequence (P09055 21-798): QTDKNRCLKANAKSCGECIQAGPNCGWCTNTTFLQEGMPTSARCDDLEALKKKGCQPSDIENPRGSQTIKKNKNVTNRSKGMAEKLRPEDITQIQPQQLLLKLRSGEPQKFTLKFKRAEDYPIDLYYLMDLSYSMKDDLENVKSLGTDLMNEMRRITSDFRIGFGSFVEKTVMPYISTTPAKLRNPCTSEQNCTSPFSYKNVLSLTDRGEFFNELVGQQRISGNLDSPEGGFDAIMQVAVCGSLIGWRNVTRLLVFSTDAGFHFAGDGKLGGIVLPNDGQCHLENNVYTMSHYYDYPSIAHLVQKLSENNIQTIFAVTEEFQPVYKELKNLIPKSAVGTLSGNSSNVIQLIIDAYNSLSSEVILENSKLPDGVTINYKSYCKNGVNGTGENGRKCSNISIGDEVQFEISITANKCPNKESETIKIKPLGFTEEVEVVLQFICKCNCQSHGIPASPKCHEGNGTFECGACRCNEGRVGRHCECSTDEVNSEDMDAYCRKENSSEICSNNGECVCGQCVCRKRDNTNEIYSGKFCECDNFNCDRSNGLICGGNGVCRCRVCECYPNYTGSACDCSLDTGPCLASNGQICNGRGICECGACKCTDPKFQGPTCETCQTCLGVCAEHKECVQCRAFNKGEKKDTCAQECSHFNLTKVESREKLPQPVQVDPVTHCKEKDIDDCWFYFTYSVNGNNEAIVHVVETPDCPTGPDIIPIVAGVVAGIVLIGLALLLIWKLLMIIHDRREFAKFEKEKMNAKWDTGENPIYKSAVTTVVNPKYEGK

Cc1ccccc1NC(=O)Nc1ccc(CC(=O)N[C@@H](CCCCNC(=O)/C=C/c2cccnc2)C(=O)N[C@@H](CCCC(=O)O)C(=O)NC2(C(=O)NCCOCCOCCNC(=O)CCC(=O)NCCOCCOCCNC(=O)CCC(=O)N[C@@H](CCCCNC(=O)CN3CCCN4CCN(CCCN(CP(=O)(O)O)CC4)CC3)C(N)=O)CCCCC2)cc1 [^64Cu-CB-TE1A1P-LLP2A, metal not drawn]
receptor concentration (Bmax) [1]: 471 fmol/mg and 471 ± 14 fmol/mg
tissue uptake at 2 h ([2]; bone): 6.2 ± 1.7 %ID/g
tissue uptake at 2 h ([2]; kidney): 3.2 ± 0.4 %ID/g
tissue uptake at 2 h ([2]; liver): 2.3 ± 0.3 %ID/g
tissue uptake at 2 h ([2]; marrow): 32.6 ± 19 %ID/g
tissue uptake at 2 h ([2]; spleen): 17.9 ± 2.3 %ID/g
tissue to tissue ratio at 2 h ([2]; tumor / blood): 19.5 ± 3
tissue to tissue ratio at 2 h ([2]; tumor / muscle): 13 ± 1.4
tissue uptake at 2 h ([2]; tumor): 11.4 ± 2.3 %ID/g
Radiotracer uptake in tumor, spleen and bone in the presence of blocking agent [3]: significantly reduced
Fold higher tumor to background ratio than ^64Cu-CB-TE2A-LLP2A [4]: more than 2 fold

Cc1ccccc1NC(=O)Nc1ccc(CC(=O)N[C@@H](CCCCNC(=O)/C=C/c2cccnc2)C(=O)N[C@@H](CCCC(=O)O)C(=O)NC2(C(=O)NCCOCCOCCNC(=O)CCC(=O)NCCOCCOCCNC(=O)CCC(=O)N[C@@H](CCCCNC(=O)CN3CCCN4CCN(CCCN(CC(=O)O)CC4)CC3)C(N)=O)CCCCC2)cc1 [^64Cu-CB-TE2A-LLP2A, metal not drawn, reference compound]
receptor concentration (Bmax) [1]: 304 fmol/mg and 304 ± 18 fmol/mg
Tumor to blood ratio [5]: 4.2 ± 1.4
Tumor to muscle ratio [5]: 5.5 ± 0.9
